Measured values taken from ChEMBL document CHEMBL3407413, “Repositioning proton pump inhibitors as anticancer drugs by targeting the thioesterase domain of human fatty acid synthase” (J Med Chem, 2015).
Active and inactive are the calls of the source. The calls are words filed in the database; no cut-off is given here.

Legend:
[1] = system: BXPC-3; assay: Effect of survival of human BxPC3 cells at 3.75 uM by MTT assay; format: functional, cell-based
Summary of the method: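 BxPC-3 pancreatic cancer cells given the supplement alone; growth read by MTT assay against a DMSO control; n = 3.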

[2] = system: BXPC-3; assay: Effect of FASN expression of human BxPC3 cells at 3.75 uM by Western blot analysis; format: functional, cell-based
Summary of the method: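 BxPC-3 pancreatic cancer cells given the supplement; FASN protein read by Western blot, with actin as the loading control.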

[3] = biological target: T1, Fatty acid synthase (Homo sapiens, UniProt P49327); assay: Inhibition of purified recombinant FASN TE activity (unknown origin) using 4-MUH as substrate preincubated for 30 mins before substrate addition measured after 1 hr by fluorescence assay
[4] = system: PANC-1; assay: Inhibition of survival of human PANC1 cells after 10 to 14 days by crystal violet staining-based colony formation assay; format: functional, cell-based
Summary of the method: (§1)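 Cells seeded at 100/well (PANC-1, including stable vector- or wild-type FASN-transfected lines) or 200/well (BxPC-3) and grown 24 h. Then cultured continuously with PPIs or DMSO vehicle for 10–14 days, stained with crystal violet and colonies counted manually. Three independent experiments.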

[5] = system: PANC-1; assay: Induction of apoptosis in human PANC1 cells assessed as cytoplasmic histone-associated DNA fragments after 72 hrs by ELISA method; format: functional, cell-based
[6] = system: BXPC-3; assay: Induction of apoptosis in human BxPC3 cells assessed as PARP1 cleavage after 24 hrs by Western blot analysis; format: functional, cell-based
Summary of the method: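 Harvested and analysed by Western blot with an antibody specific to cleaved PARP-1; actin as loading control.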

[7] = system: BXPC-3; assay: Effect on pH homeostasis in human BxPC3 cells assessed as change in intracellular pH at 12.5 to 100 uM after 72 hrs by pHrodo red dye-based fluorescence assay; format: functional, cell-based
Summary of the method: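 Loaded with pHrodo red intracellular pH dye and fluorescence read in-well. Fluorescence converted to pH using a calibration kit standard curve (fluorescence vs pH). Three independent experiments.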

[8] = system: BXPC-3; assay: Effect on pH homeostasis in human BxPC3 cells assessed as change in extracellular pH at 100 uM after 72 hrs by pH metry; format: functional, cell-based
Summary of the method: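 Culture medium was collected, cleared of cell debris by centrifugation, and measured with a pH meter.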

[9] = system: PANC-1; assay: Effect on FASN expression in human PANC1 cells at 12.5 to 200 uM after 30 mins by Western blot analysis; format: functional, cell-based
[10] = system: BXPC-3; assay: Cytotoxicity against human BxPC3 cells by MTT assay in presence of 3.75 uM palmitate; format: functional, cell-based
[11] = system: BXPC-3; assay: Induction of apoptosis in human BxPC3 cells in presence of 3.75 uM palmitate; format: functional, cell-based
[12] = system: PANC-1; assay: Inhibition of survival of wild-type FASN overexpressing human PANC1 cells after 10 to 14 days by crystal violet staining-based colony formation assay; format: functional, cell-based; summary of the method: as §1
[13] = system: PANC-1; assay: Inhibition of survival of vector-transfected human PANC1 cells after 10 to 14 days by crystal violet staining-based colony formation assay; format: functional, cell-based; summary of the method: as §1
[14] = biological target: T1, Fatty acid synthase
[15] = biological target: T1, Fatty acid synthase; remark: listed apart in the source

T1 sequence (P49327 whole entry): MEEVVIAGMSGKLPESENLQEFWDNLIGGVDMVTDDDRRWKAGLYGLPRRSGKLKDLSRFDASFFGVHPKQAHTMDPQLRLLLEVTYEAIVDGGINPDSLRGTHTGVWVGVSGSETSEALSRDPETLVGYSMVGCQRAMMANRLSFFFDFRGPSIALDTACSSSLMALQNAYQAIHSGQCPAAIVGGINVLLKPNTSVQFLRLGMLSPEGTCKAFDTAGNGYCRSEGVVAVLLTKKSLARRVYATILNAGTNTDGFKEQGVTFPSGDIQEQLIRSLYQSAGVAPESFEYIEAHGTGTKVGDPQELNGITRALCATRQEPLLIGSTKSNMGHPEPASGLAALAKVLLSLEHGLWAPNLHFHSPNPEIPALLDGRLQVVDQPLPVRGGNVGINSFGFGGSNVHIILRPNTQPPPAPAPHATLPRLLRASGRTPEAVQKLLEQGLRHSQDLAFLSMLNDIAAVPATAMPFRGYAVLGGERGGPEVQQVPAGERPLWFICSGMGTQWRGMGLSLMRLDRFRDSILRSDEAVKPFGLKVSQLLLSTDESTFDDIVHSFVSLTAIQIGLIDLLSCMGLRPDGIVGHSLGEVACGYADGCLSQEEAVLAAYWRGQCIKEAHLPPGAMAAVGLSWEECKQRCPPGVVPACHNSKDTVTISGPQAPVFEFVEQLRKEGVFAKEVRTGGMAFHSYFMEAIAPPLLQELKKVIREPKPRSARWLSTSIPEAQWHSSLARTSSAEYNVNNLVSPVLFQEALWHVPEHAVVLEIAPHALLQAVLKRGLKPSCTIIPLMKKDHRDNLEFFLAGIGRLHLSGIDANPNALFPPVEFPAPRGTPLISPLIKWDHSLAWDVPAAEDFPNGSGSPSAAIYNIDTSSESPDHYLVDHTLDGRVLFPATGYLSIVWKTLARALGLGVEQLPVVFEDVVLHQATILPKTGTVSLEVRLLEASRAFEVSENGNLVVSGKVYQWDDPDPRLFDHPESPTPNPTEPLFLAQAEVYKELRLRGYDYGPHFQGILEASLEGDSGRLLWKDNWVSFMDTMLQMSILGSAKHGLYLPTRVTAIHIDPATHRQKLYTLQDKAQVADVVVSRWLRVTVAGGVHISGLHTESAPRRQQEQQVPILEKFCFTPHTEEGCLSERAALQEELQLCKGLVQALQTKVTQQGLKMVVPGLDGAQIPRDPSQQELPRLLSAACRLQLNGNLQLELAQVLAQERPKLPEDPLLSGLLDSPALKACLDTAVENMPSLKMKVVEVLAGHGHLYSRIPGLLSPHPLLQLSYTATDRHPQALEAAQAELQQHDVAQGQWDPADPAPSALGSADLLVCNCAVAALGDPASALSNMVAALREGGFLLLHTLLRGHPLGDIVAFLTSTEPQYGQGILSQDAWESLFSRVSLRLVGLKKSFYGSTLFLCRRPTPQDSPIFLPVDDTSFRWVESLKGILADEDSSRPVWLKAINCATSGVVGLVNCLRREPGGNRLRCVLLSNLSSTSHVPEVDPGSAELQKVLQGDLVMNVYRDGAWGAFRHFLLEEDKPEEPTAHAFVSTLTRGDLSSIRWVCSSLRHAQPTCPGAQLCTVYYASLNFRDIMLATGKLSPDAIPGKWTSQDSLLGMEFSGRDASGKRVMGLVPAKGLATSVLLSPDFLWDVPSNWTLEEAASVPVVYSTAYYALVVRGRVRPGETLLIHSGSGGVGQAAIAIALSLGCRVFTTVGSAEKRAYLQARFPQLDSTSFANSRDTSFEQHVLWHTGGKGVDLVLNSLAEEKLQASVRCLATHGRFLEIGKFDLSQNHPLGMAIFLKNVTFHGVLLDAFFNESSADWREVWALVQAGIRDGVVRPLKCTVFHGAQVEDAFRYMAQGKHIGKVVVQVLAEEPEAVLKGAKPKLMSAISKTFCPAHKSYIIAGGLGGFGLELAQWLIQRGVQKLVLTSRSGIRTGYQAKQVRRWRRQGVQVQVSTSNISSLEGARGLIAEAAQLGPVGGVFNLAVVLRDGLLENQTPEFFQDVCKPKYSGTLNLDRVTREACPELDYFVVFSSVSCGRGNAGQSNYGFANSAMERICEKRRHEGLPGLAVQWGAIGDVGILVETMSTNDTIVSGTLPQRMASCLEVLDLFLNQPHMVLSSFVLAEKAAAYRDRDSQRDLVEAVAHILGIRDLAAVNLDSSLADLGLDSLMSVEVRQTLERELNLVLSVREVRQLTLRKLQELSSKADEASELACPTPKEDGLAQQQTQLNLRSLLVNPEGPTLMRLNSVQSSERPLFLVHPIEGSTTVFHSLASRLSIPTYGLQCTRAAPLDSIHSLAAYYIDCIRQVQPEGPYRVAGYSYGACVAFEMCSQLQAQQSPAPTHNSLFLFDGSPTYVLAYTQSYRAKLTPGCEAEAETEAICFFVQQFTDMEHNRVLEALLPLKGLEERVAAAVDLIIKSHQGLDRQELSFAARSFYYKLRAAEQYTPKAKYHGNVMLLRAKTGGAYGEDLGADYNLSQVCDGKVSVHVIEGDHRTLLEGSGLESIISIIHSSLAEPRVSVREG

Row | Compound | Activity [1] | Activity [2] | IC50 [3] | Ki [3] | inhibition [4] | Activity [5] | Activity [6] | Activity [7] | Activity [8] | Activity [9] | Activity [10] | Activity [11] | inhibition [12] | inhibition [13] | IC50 [14] | IC50 [15]
1 | CCCCCCCCCCCCCCCC(=O)O | inactive | inactive |  |  |  |  |  |  |  |  |  |  |  |  |  | 
2 | Cc1c(OCC(F)(F)F)ccnc1C[S+]([O-])c1nc2ccccc2[nH]1 (stereo unspecified) [LANSOPRAZOLE] |  |  | 46.7 µM | 5.3 µM | Dose-dependent effect | Dose-dependent effect | Dose-dependent effect | inactive | inactive | inactive | inactive | inactive | Active | inactive | 93 µM | 124 µM
